The values below come from ChEMBL document CHEMBL3351942, “Rexinoids isolated from Sophora tonkinensis with a gene expression profile distinct from the synthetic rexinoid bexarotene” (J Nat Prod, 2014).

Activity calls are given as the source filed them. No cut-off for these calls is given here.

Assay [1] addresses T1, Peroxisome proliferator-activated receptor delta (Homo sapiens) (UniProt Q03181).
T1 sequence (whole entry): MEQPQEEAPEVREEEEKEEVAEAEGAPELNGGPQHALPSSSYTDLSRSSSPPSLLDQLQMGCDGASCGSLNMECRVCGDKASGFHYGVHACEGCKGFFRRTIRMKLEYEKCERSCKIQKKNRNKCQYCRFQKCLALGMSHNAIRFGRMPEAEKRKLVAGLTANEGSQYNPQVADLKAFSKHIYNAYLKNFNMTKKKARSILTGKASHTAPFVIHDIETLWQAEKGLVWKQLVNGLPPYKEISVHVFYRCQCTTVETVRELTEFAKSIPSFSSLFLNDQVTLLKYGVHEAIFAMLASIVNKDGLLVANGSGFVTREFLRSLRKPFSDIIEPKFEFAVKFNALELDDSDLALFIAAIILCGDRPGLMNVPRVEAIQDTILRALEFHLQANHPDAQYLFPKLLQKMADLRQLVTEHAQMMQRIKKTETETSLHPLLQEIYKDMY
The assay can be described thus: Activation of PPARdelta (unknown origin) by receptor-CBP cofactor complex formation assay. The method, boiled down: (§1)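 Cell-free cofactor recruitment ELISA: ligand-dependent binding of PPAR isotypes to CBP, detected by HRP-conjugated anti-PPAR antibody at OD450. Full agonists GW7647 (α), GW1929 (γ), GW501516 (δ) define 100%, vehicle 0%; efficacy as maximum B/Bmax% and potency as EC50.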

A short description of assay [2]: Activation of LXR in mouse C2C12 cells assessed as induction of ABCA1 mRNA expression at 10 uM after 24 hrs in presence of T0901317 by quantitative RT-PCR analysis. The class given is cell-based. Summed up: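 C2C12 myoblasts grown in DMEM/10% FBS, differentiated at confluence in 2% horse serum, medium changed every other day for 5 days; myotubes treated 24 h with or without T0901317 (1 μM). Total RNA, DNase-treated, oligo(dT) RT from 0.5 μg, SYBR green qPCR; normalized to β-actin (delta-delta Ct), fold over vehicle; mean ± SD of four determinants, one of two experiments.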

In assay [3] the target is T2, Peroxisome proliferator-activated receptor gamma (Homo sapiens) (UniProt P37231).
T2 sequence (whole entry): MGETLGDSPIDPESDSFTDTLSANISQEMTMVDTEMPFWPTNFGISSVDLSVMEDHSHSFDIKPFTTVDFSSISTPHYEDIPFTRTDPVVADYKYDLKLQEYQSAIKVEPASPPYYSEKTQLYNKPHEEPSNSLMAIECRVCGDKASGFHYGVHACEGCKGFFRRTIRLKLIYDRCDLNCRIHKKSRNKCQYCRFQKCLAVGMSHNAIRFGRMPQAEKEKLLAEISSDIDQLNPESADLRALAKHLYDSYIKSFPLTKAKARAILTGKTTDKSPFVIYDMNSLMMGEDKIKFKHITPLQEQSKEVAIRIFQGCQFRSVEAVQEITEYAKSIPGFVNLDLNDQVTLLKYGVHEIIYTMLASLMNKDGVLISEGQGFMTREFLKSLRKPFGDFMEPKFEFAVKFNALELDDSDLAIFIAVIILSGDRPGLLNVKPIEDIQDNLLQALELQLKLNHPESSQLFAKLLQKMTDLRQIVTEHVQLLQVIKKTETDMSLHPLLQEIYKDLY
Description: Activation of PPARgamma (unknown origin) by receptor-CBP cofactor complex formation assay. Summed up:
as §1

Assay [4] addresses T3, Peroxisome proliferator-activated receptor delta (Mus musculus) (UniProt P35396).
T3 sequence (whole entry): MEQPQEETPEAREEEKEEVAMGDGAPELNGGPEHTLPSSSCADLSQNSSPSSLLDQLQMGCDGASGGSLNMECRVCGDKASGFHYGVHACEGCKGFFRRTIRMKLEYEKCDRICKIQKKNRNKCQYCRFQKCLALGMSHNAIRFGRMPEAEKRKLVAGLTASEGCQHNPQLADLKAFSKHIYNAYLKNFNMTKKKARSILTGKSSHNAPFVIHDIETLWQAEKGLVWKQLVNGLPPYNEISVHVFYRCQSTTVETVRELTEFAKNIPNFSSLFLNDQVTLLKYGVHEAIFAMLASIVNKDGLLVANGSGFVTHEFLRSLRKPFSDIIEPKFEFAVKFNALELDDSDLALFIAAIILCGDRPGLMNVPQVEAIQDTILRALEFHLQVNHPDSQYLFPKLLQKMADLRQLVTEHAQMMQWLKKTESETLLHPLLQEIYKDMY
The assay can be described thus: Activation of PPARdelta in mouse C2C12 cells assessed as induction of FABP3 mRNA expression at 10 uM after 24 hrs in presence of GW501516 by quantitative RT-PCR analysis. The class given is cell-based. The method, boiled down:
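Differentiated C2C12 myotubes (2% horse serum, 5 days) exposed 24 h with or without PPARδ agonist GW501516 (1 μM). mRNA quantified by SYBR green real-time RT-PCR, normalized to β-actin by delta-delta Ct, and expressed as fold induction vs vehicle; means ± SD of four determinants from one of two independent experiments; one-way ANOVA with Bonferroni.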

For assay [5], the target named is T4, Retinoic acid receptor RXR-alpha (Homo sapiens) (UniProt P19793).
T4 sequence (whole entry): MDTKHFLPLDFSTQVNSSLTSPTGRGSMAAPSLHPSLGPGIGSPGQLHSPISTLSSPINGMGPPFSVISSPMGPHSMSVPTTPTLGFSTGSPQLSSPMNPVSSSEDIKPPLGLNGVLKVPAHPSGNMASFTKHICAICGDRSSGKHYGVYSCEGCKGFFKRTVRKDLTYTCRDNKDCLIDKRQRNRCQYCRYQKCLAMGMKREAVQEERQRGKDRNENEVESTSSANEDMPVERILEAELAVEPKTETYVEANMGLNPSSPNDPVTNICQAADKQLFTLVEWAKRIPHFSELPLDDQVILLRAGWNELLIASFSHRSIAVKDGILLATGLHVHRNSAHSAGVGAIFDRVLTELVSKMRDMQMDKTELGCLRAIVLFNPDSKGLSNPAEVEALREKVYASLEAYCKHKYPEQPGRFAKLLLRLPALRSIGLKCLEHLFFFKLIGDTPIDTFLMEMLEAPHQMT
The assay can be described thus: Agonist activity at human RXR-alpha expressed in HEK293 cells coexpressing with pCMX-beta-gal at 10 uM after 24 to 48 hrs by luciferase reporter gene assay in presence of PA452 pan-antagonist. The class given is cell-based. The method, boiled down: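 RXRα reporter in HEK293: cotransfected with RXRα expression vector, luciferase reporter and pCMX-β-gal. Eight hours after transfection, cells were treated with test compound at 10 μM with or without the RXR pan-antagonist PA452 (10 μM). Luciferase was normalized to β-galactosidase. Means ± SD of three determinants; representative of three experiments; one-way ANOVA with Bonferroni's t-test.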
(In general: In a reporter assay the amount or activity of a reporter protein is the signal.)

Assay [6] has as its target T4, Retinoic acid receptor RXR-alpha (Homo sapiens). Description: Binding affinity to RXRalpha (unknown origin) by receptor-SRC1 cofactor complex formation assay. The method, boiled down: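 Ligand-dependent binding of RXR isotype to coactivator SRC-1 in an NR cofactor kit, detected with HRP-conjugated anti-RXR antibody at OD450. The full agonist CD3254 defined 100% and vehicle 0%. Efficacy was taken as maximum B/Bmax% and potency as EC50.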

With `CC(C)=CCc1cc([C@@H]2CC(=O)c3ccc(O)c(CC=C(C)C)c3O2)cc2c1OC(C(C)(C)O)C2` (stereo partly specified), the result in assay [1], in assay [3], in assay [5] and in assay [6] was inactive. Further, the outcome in assay [2] and in assay [4] was Active.
